According to ChEMBL document CHEMBL3297668, “Synthesis of truncated analogues of preptin-(1–16), and investigation of their ability to stimulate osteoblast proliferation” (Bioorg Med Chem, 2014):
Active and inactive are the calls of the source. The rule behind the calls is not given here. Where a SMILES comes first, the peptide text is derived from it.

test system: Osteoblast; experiment: Stimulation of proliferation of foetal rat osteoblasts at 10 '-10 to 10 '-8 M after 18 to 24 hrs by [3H]-thymidine incorporation assay relative to control; type: functional, cell-based
How it was run: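 Osteoblasts from 20-day fetal rat calvariae (collagenase digests 3 and 4) were expanded in FBS medium with ascorbate-2-phosphate, seeded at 2.5 × 10⁴ cells/well in 5% FBS/MEM for 24 h, then growth-arrested 24 h in 0.1% BSA/5 µg/mL ascorbate-2-phosphate. Peptide treatment 24 h, with [³H]-thymidine pulse over the final 6 h. Result expressed as treatment/vehicle ratio. 6 wells/group, 3–4 experiments, ANOVA with Dunnett's test.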

Row | Compound | Activity
1 | CC(=O)N[C@@H](CC(=O)O)C(=O)N[C@H](C(=O)N[C@@H](CO)C(=O)N[C@H](C(N)=O)[C@@H](C)O)C(C)C (Ac-DVST-NH2) | inactive
2 | CC(=O)N[C@@H](CC(=O)O)C(=O)N[C@H](C(=O)N[C@@H](CO)C(=O)N[C@H](C(=O)O)[C@@H](C)O)C(C)C (Ac-DVST-OH) | inactive
3 | CC(=O)N[C@@H](Cc1ccccc1)C(=O)N1CCC[C@H]1C(=O)N[C@@H](CCCNC(=N)N)C(=O)N[C@@H](Cc1ccc(O)cc1)C(N)=O (Ac-FPRY-NH2) | Active
4 | CC(=O)N[C@@H](Cc1ccccc1)C(=O)N1CCC[C@H]1C(=O)N[C@@H](CCCNC(=N)N)C(=O)N[C@@H](Cc1ccc(O)cc1)C(=O)O (Ac-FPRY-OH) | inactive
5 | CC(C)[C@H](NC(=O)[C@@H](N)CC(=O)O)C(=O)N[C@@H](CO)C(=O)N[C@H](C(N)=O)[C@@H](C)O (H-DVST-NH2) | inactive
6 | CC(C)[C@H](NC(=O)[C@@H](N)CC(=O)O)C(=O)N[C@@H](CO)C(=O)N[C@H](C(=O)O)[C@@H](C)O (H-DVST-OH) | inactive
7 | N=C(N)NCCC[C@H](NC(=O)[C@@H]1CCCN1C(=O)[C@@H](N)Cc1ccccc1)C(=O)N[C@@H](Cc1ccc(O)cc1)C(N)=O (H-FPRY-NH2) | inactive
8 | N=C(N)NCCC[C@H](NC(=O)[C@@H]1CCCN1C(=O)[C@@H](N)Cc1ccccc1)C(=O)N[C@@H](Cc1ccc(O)cc1)C(=O)O (H-FPRY-OH) | inactive
9 | Ac-DVSTSQAV-NH2 | inactive
10 | Ac-DVSTSQAV-OH | inactive
11 | Ac-DVSTSQAVLPDD-NH2 | inactive
12 | Ac-DVSTSQAVLPDD-OH | inactive
13 | Ac-DVSTSQAVLPDDFPRY-NH2 | Active
14 | Ac-DVSTSQAVLPDDFPRY-OH | inactive
15 | Ac-LPDDFPRY-NH2 | inactive
16 | Ac-LPDDFPRY-OH | inactive
17 | Ac-SQAVLPDDFPRY-NH2 | inactive
18 | Ac-SQAVLPDDFPRY-OH | inactive
19 | H-DVSTSQAV-OH | Active
20 | H-DVSTSQAVLPDD-NH2 | inactive
21 | H-DVSTSQAVLPDD-OH | inactive
22 | H-DVSTSQAVLPDDFPRY-NH2 | inactive
23 | H-DVSTSQAVLPDDFPRY-OH | Active
24 | H-LPDDFPRY-NH2 | inactive
25 | H-LPDDFPRY-OH | inactive
26 | H-SQAVLPDDFPRY-NH2 | inactive
27 | H-SQAVLPDDFPRY-OH | inactive

test system: Osteoblast; experiment: Stimulation of differentiation of rat osteoblasts assessed as increase in mineralized bone nodules at 10 '-9 M after 3 weeks using Von Kossa staining by bone nodule formation assay relative to control; type: functional, cell-based
How it was run: (§1)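 Primary osteoblasts from 20-day fetal rat calvariae (sequential collagenase digests 3 and 4) plated at 5 × 10⁴ cells/well in αMEM/10% FBS plus ascorbate-2-phosphate. At confluence (~3 days), medium switched to MEM/15% FBS with 50 µg/mL L-ascorbic acid-2-phosphate and 10 mM β-glycerophosphate, plus peptide; medium and peptide renewed twice weekly. Dexamethasone positive control. At 21 days, fixed in 10% neutral buffered formalin, Von Kossa stained, mineralized area quantified by image analysis.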

Row | Compound | Activity
28 | H-DVSTSQAV-OH | Active

test system: Osteoblast; experiment: Stimulation of differentiation of rat osteoblasts assessed as increase in mineralized bone nodules at 10 '-10 to 10 '-9 M after 3 weeks using Von Kossa staining by bone nodule formation assay relative to control; type: functional, cell-based; how it was run: as §1

Row | Compound | Activity
29 | CC(=O)N[C@@H](Cc1ccccc1)C(=O)N1CCC[C@H]1C(=O)N[C@@H](CCCNC(=N)N)C(=O)N[C@@H](Cc1ccc(O)cc1)C(N)=O (Ac-FPRY-NH2) | inactive
